Experimental data reported in ChEMBL document CHEMBL1121867, “Inhibition of separated forms of cyclic nucleotide phosphodiesterase from pig coronary arteries by 1,3-disubstituted and 1,3,8-trisubstituted xanthines” (J Med Chem, 1981).

What was measured:
[1] = Inhibition of Peak I phosphodiesterase from pig coronary arteries; parameters: species or system Sus scrofa; conditions: read-out: I50
Outline: (§1)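 Separated peak I and peak II phosphodiesterase forms prepared from pig coronary arteries. Hydrolysis of 1 µM cyclic nucleotide substrate was measured at 30 °C for 30 min, with enzyme diluted to give 10-20% hydrolysis without inhibitor. Compounds were added from 30% Me2SO, giving 3% Me2SO final in all tubes, including controls and blanks. I50 was read from concentration-inhibition curves over 10^-7 to 10^-4 M, or to 10^-3 M if soluble.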

Sus scrofa [2] = organism: Sus scrofa; experiment: Inhibition of Peak II phosphodiesterase from pig coronary arteries at 100 uM
Sus scrofa [3] = organism: Sus scrofa; experiment: Inhibition of pig coronary artery phosphodiesterase peak I cGMP specific and calmodulin sensitive at 100 uM
Sus scrofa [4] = organism: Sus scrofa; experiment: Inhibition of pig coronary artery phosphodiesterase peak I cGMP specific and calmodulin sensitive; conditions: concentration not given here; outline: as §1
[5] = Inhibition of pig coronary artery cAMP-specific phosphodiesterase; parameters: species or system Sus scrofa; conditions: read-out: I50
Outline: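 Separated peak I and peak II phosphodiesterase forms prepared from pig coronary arteries. Compounds were added from 30% Me2SO, giving 3% Me2SO final in all tubes, including controls and blanks. I50 was read from concentration-inhibition curves over 10^-7 to 10^-4 M, or to 10^-3 M if soluble.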

Sus scrofa [6] = organism: Sus scrofa; experiment: Inhibition of pig coronary artery phosphodiesterase peak II cyclic AMP specific at 100 uM

SMILES | IC50 [1] [µM] | inhibition (Sus scrofa [2]) [%] | also measured
CC(C)Cn1c(=O)n(C)c(=O)c2[nH]c(CCCO)nc21 | 11 | 29 | 
CC(C)Cn1c(=O)n(C)c(=O)c2[nH]c(CCl)nc21 | 8.9 | 28 | 
CC(C)Cn1c(=O)n(C)c(=O)c2[nH]c(CCC(=O)O)nc21 | 45 | 12 | 
COC(=O)Cn1c(=O)c2nc[nH]c2n(CC(C)C)c1=O |  | 40 | inhibition (Sus scrofa [3]): 26%
COC(=O)CCc1nc2c(=O)n(C)c(=O)n(CC(C)C)c2[nH]1 | 9.8 | 30 | 
Cn1c(=O)c2nc[nH]c2n(CCO)c1=O |  | 23 | inhibition (Sus scrofa [3]): 30%
CC(C)Cn1c(=O)n(CC(=O)O)c(=O)c2[nH]cnc21 |  | 1.9 | inhibition (Sus scrofa [4]): 2.4%
COCc1nc2c([nH]1)c(=O)n(C)c(=O)n2CC(C)C | 5.2 |  | IC50 [5]: 212 µM
CC(=O)OCCn1c(=O)n(C)c(=O)c2nc[nH]c21 |  | 27 | inhibition (Sus scrofa [3]): 43%
C=C(C)Cn1c(=O)n(C)c(=O)c2nc[nH]c21 | 10 |  | IC50 [5]: 36 µM
CC(C)Cn1c(=O)n(C)c(=O)c2[nH]nnc21 |  |  | inhibition (Sus scrofa [3]): 35%; inhibition (Sus scrofa [6]): 1%
CC(C)Cn1c(=O)n(C)c(=O)c2[nH]c(CO)nc21 | 9.4 |  | IC50 [5]: 283 µM
CC(C)=CCc1nc2c([nH]1)c(=O)n(C)c(=O)n2CC(C)C | 6.3 | 21 | 
CC(C)Cn1c(=O)n(C)c(=O)c2[nH]c(N(C)C)nc21 | 1.6 | 33 | 
C=CCn1c(=O)n(C)c(=O)c2nc[nH]c21 | 25 |  | IC50 [5]: 52 µM
C=C(C)Cn1c(=O)n(CCC(C)C)c(=O)c2nc[nH]c21 |  | 42 | inhibition (Sus scrofa [3]): 38%
Cn1c(=O)c2nc[nH]c2n(C)c1=O [THEOPHYLLINE] | 100 |  | 
CNc1nc2c(=O)n(C)c(=O)n(CC(C)C)c2[nH]1 | 1.2 | 39 | 
CC(C)CCn1c(=O)c2[nH]cnc2n(CC(C)C)c1=O | 86 |  | IC50 [5]: 17 µM
